Source: PubChem
Cav3 T inh = inhibitors of human Cav3.2 T-type calcium channel | Cav3.2-expressing cells, Fluo-4 calcium fluorescence FDSS; stronger effect = lower value | B-score at 10 µM | actives 4% (n = 100,000) | AID 449739;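 active = single-dose well whose peak fluorescence ratio is a statistical outlier from its plate by either plate-standardised score or position-corrected B-score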
Target sequence (O95180 whole entry, looked up): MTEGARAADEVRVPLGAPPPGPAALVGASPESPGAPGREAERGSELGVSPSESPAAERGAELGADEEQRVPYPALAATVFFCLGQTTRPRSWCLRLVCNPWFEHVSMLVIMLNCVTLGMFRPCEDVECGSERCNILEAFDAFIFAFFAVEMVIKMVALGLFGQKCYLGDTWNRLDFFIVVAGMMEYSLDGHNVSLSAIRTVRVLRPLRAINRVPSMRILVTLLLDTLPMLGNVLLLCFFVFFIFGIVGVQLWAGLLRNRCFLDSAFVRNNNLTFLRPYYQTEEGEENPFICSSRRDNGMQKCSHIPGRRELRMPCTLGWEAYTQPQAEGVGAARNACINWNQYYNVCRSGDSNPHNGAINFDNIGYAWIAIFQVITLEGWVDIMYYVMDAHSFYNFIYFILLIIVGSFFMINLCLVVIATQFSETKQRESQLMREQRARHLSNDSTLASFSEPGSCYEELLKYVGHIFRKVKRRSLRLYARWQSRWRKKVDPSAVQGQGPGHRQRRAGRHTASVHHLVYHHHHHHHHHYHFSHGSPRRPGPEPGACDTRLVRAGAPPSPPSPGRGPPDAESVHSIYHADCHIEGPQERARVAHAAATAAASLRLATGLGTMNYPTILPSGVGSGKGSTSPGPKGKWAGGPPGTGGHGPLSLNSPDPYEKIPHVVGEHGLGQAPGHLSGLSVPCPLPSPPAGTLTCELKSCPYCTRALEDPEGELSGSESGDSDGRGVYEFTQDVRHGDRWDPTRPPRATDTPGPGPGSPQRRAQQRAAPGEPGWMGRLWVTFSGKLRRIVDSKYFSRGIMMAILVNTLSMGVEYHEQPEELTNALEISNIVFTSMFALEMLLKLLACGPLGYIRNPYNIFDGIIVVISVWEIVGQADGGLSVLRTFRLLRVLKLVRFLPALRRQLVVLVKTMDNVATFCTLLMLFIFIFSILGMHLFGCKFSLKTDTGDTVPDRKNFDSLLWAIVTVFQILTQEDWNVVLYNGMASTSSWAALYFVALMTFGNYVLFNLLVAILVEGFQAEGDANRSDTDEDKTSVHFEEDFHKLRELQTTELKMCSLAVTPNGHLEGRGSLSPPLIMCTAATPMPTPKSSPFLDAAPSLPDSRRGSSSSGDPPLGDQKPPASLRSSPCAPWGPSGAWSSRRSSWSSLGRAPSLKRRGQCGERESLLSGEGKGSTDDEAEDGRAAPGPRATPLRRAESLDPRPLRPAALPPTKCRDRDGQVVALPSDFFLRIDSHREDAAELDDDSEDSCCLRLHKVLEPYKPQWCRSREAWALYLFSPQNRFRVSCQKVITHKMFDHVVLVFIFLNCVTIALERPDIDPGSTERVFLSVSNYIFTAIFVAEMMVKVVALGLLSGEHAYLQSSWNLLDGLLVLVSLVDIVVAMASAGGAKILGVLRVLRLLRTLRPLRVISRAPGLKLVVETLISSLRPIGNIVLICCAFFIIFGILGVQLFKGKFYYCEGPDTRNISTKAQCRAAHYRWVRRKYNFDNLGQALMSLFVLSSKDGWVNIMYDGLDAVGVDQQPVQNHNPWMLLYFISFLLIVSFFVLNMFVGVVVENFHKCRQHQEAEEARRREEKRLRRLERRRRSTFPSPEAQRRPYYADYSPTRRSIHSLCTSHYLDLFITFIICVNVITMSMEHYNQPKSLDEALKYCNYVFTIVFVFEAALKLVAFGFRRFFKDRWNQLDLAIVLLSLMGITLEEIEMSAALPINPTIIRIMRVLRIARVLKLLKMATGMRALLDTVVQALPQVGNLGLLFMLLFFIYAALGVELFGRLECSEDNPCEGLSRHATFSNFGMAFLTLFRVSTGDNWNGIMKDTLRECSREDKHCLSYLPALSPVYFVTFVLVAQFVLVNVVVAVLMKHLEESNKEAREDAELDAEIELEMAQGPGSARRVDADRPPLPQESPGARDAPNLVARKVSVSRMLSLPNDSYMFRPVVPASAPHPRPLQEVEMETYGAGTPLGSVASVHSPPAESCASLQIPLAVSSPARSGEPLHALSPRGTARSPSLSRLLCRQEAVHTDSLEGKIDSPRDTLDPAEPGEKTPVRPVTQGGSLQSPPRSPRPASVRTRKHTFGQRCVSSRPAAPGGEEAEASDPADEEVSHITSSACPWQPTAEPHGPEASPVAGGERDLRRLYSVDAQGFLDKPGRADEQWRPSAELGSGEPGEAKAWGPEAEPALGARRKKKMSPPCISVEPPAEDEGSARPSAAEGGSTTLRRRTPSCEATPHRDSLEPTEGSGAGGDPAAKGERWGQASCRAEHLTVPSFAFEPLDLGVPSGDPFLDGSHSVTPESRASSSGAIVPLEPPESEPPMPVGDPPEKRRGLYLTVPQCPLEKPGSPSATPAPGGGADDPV
Pyk2 oligo antag = blocks oligomerization of human Pyk2 in cells | Q293 cells, Pyk2 FERM NanoBiT luminescence; stronger effect = lower value | AID 1347419 | z-score (the deposit names both 25 µM and 10 µM) | actives 0.83% (n = 99,000);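 active = Z-score of -3 or lower, scaled per plate to the spread of control and sample wells; inactive = z-score above -3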;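 also: negative z-score means lost luminescence so less FERM oligomerization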
PostGolgi yeast = growth inhibition of a yeast mutant, post-Golgi transport screen; post-Golgi transport phenotypic cell assay; inhibition, % at 10 µM; actives 0.9% (n = 98,000);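 also: yeast cells grown in 1536-well plates; yeast grown about 18 h at 30C before absorbance read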
PostGolgi ctrl = yeast control strain growth, post-Golgi counter-screen. efflux-deficient yeast background strain, growth absorbance A615, 16 h. inhibition, % at 10 µM. actives 5% (n = 98,000)
Ecoli WT expand = growth inhibitors of E. coli BW25113 wild type; OD600 absorbance; growth inhibition, % at 100 µM; actives 0.15% (n = 98,000);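 active = growth inhibition above about 50% at one test dose, limit read from the data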;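 also: growth measured after 20 h incubation at 37 °C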
tolC growth inh = blocks growth of E. coli BW25113 tolC mutant | OD615 | growth inhibition, % at 10 µM (by protocol) | actives 2.2% (n = 65,000) | AID 573;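 active = growth inhibition at or above a cutoff equal to the mean over every tested compound plus 3 SD, cut at about 60% in these data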;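 also: growth measured after 20 h incubation at 37 °C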
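System: E. coli ΔtolC::kan strain BW25113; Buffer or medium: LB broth supplemented with 50 µg/mL kanamycin; Compound: 10 µM final, single dose; Incubation: bacterial growth with compound for 20 h at 37 °C; Signal: A615 absorbance measurement; Evaluation: growth inhibition in percent.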
The depositor's hits bear a star; nt = no result given. This is a sample that favours compounds with a hit; in the whole collection about 8.7% have one here. Rule as the data show it, unless noted: active = inhibition above about 30%; inactive = the rest.

SMILES | Cav3 T inh | Pyk2 oligo antag | PostGolgi yeast | PostGolgi ctrl | Ecoli WT expand | tolC growth inh
CCCOc1ccc(C(=O)NNC(=S)NC(=O)CC)cc1 | -1.9 | -1.9 | 76* | 99* | 68* | nt
COc1ccc(C2CC(c3ccccc3)Nc3nc(NC(=O)c4ccco4)nn32)cc1 (configuration not stated) | -1.3 | -3.7* | 4 | -4 | 12 | 32
NC(=O)c1c(NC(=O)C2CCCO2)sc2c1CCC2 (configuration not stated) | -0.15 | 0.64 | 0 | -2 | 0 | -4
Cc1ccc(CNC(=O)CSc2nc(N3CCCCC3)nc(N3CCCCC3)n2)cc1 | -3.8 | 0.15 | -6 | 46* | -15 | 31
CCSc1ncc(Cl)c(C(=O)Nc2sc3c(c2C(=O)NCc2cccnc2)CCCC3)n1 | 0.21 | -0.26 | -5 | 4 | -2 | nt
COC(=O)C1=C(C)NC(=O)C1(Nc1nccs1)C(F)(F)F (configuration not stated) | 0.29 | 1.3 | 6 | 0 | 0 | -6
O=c1cc(NCc2ccc3c(c2)OCO3)[nH]c(=O)n1-c1ccc(Cl)cc1 | -0.07 | 0.41 | 17 | -1 | -8 | 4
O=C(NC1CCCC1)c1ccc(S(=O)(=O)N2CCOCC2)cc1 | 0.14 | -0.36 | -2 | 4 | 3 | nt
c1ccc(C2=Nn3c(nnc3-c3cc(-c4ccccc4)n[nH]3)SC2)cc1 | -0.7 | -3.3* | -2 | 14 | -5 | 9
O=C(NCC1CCN(c2ccc(S(=O)(=O)N3CCOCC3)cc2)CC1)c1ccc(Cl)cc1 | -5.4* | 0.35 | -1 | 15 | -7 | nt
O=C(c1ccc(F)cc1)C(CN1CCOCC1)c1ccccc1 (configuration not stated) | -1.9 | -1.2 | 15 | 55* | 28 | 22
O=C1/C(=N/n2cnnc2)c2ccccc2N1Cc1ccccc1 | -0.56 | nt | -2 | 4 | 18 | -24
CCCCOC(=O)Nc1cccc(Cl)c1C | -1.6 | -0.49 | 11 | 8 | 9 | nt
Cc1ccccc1OCCN1C(=O)NC2(CCc3ccccc32)C1=O (configuration not stated) | -0.24 | -0.43 | -3 | 10 | 3 | 4
CC1=CC(C)(C)N2C(=O)C3(SCC(=O)N3c3ccc(F)cc3)c3cc(C)cc1c32 (configuration not stated) | -2.4 | -2.5 | 4 | 50* | 1 | nt
c1ccc2c(N3CCOCC3)nc(-c3ccncc3)nc2c1 | nt | -0.3 | 7 | 9 | 13 | nt
O=C(CSCc1cccc(Cl)c1)N/N=C/c1ccc(OCC(=O)N2CCCCC2)cc1 | -2.3 | -3.4* | -2 | 42* | -12 | nt
O=C(NCCc1ccccc1)C1CCN(c2nc3ccccc3o2)CC1 | 0.13 | 0.16 | 0 | 6 | -11 | -5
COC(=O)COc1ccc(S(=O)(=O)NCc2ccco2)cc1Cl | nt | 0.25 | -3 | -4 | 2 | -1
O=C1CCCc2ccccc2N1Cc1ccc(Cl)cc1Cl | -3.7 | -0.35 | 7 | 31* | 6 | nt
CN(c1cccc(NC(=O)Nc2cccc(Cl)c2)c1)S(C)(=O)=O | -2.8 | -1.4 | 7 | -1 | 29 | 61*
CCCc1ccc(-c2c(C)sc(N)c2C#N)cc1 | -0.64 | -0.47 | 5 | 43* | -2 | nt
Cn1c(N)c(C(=O)c2cc(-c3ccccn3)nc3ccccc23)c(=O)[nH]c1=O | 0.98 | -0.62 | 10 | -12 | 2 | -12
Cc1ccc(C(=O)c2cn[nH]c2-c2cc(Cl)ccc2O)cc1 | -1.8 | -2.1 | 0 | 38* | 16 | 13
CCN(CC(=O)Nc1ccccc1C(=O)OC)S(=O)(=O)c1ccc(OC)cc1 | -0.33 | -0.11 | -6 | 40* | 2 | 9
SMILES | Cav3 T inh | Pyk2 oligo antag | PostGolgi yeast | PostGolgi ctrl | Ecoli WT expand | tolC growth inh
CC(C)COCC1CC2(CC(C)C(=O)CC2=O)C(=O)O1 (configuration not stated) | 0.48 | 0.16 | 2 | -8 | 7 | -17
CCC(C(=O)NCc1ccco1)N(C(=O)CNS(=O)(=O)c1ccccc1)C1CCCCC1 (configuration not stated) | 0.4 | 1.5 | 21 | 10 | 9 | nt
CCCc1cc(-c2nc(N)ncc2-c2ccc3c(c2)OCCCO3)c(O)cc1OC | -1.5 | -3.1* | -12 | 40* | -6 | 1
CC(=O)c1c(O)cc(O)c(C(C)=O)c1O | -5.4* | nt | nt | nt | nt | nt
C[c-]1[c-](C)[c-](C)[c-](C)[c-]1C.[Fe].c1cc2nccc(N3CCCC3)[c-]2c1 (configuration not stated) | 0.2 | nt | nt | nt | nt | nt
O=C(CSc1ncnc2scc(-c3ccc(Cl)cc3)c12)NCc1ccc2c(c1)OCO2 | -0.69 | 0.09 | nt | nt | nt | nt
O=[N+]([O-])c1ccc(S(=O)(=O)CC2CSc3nc4ccccc4n32)cc1 (configuration not stated) | nt | 0.51 | nt | nt | nt | nt
CC1CCCCN1S(=O)(=O)c1ccc(C(=O)Nc2sccc2C(N)=O)cc1 (configuration not stated) | -0.082 | nt | 1 | 19 | -6 | nt
O=C(CN1CCCCC1)Nc1ccc(NC(=O)c2ccc(Cl)cc2)cc1Cl | -0.077 | 0.65 | -7 | -4 | -4 | nt
O=C(NCCC1=CCCCC1)c1ccc2c(c1)N(Cc1ccccc1)C(=O)CS2 | -3.9 | -1.3 | -9 | 14 | -21 | nt
COc1ccccc1OC(=O)c1ccc2nsnc2c1 | nt | 1.5 | -10 | 5 | -5 | 22
CCCCCc1nc2c(C#N)c(-c3ccc(Cl)cc3)ccn2n1 | -1.2 | -0.58 | -2 | 34* | -14 | nt
COc1ccccc1-c1c(C)nn2c(N3CCCCCC3)cc(C)nc12 | -1.5 | nt | -7 | 31* | -1 | 60
Cn1c(NCc2ccccc2)nc2c1c(=O)n(Cc1ccccc1)c(=O)n2C | nt | -1.3 | -2 | 16 | 6 | 9
CCOC(=O)c1ccc2c(c1)n(CC)c(/C=C/Nc1ccccc1)[n+]2CC | -0.19 | 1.4 | -17 | 32* | 2 | nt
C=CCOC(=O)C1=C(C)Nc2ncnn2C1c1cccs1 (configuration not stated) | 0.39 | -0.17 | 31* | 15 | -1 | nt
COc1cccc(NC(=O)CSc2nnc(-c3cc(C)n(-c4ccccc4)c3C)o2)c1 | -3.6* | -0.07 | -13 | 14 | -23 | 55
Cc1cc2c(=O)n(Cc3ccco3)c(SCC(=O)c3ccc(Cl)s3)nc2s1 | -4.7* | 0.21 | 2 | 25 | 1 | 9
COc1ccccc1N1CCN(c2ncnc3c2oc2ccccc23)CC1 | -3.2 | 1.1 | 6 | 38* | -4 | 35
CC1CC(C)CN(C(=O)c2ccc3c(c2)N(Cc2ccccc2)CCS3)C1 (configuration not stated) | -7.7* | nt | 88* | 75* | -22 | nt
CC(=O)Nc1ccc(S(=O)(=O)Nc2nnc(C(C)C)s2)cc1 | -0.01 | -0.47 | 3 | -10 | 7 | nt
Cc1ccccc1OCC(=O)NCCN1CCCC1 | -1.1 | -0.18 | -4 | 35* | -3 | -9
Cc1cnnn1-c1ccc(C(=O)CCl)cc1 | 0.78 | 0.09 | 9 | 6 | 98* | nt
NCc1ccccc1COc1ccccc1 | nt | 1.2 | nt | nt | nt | nt
c1cnc(N2CCN(c3nc4ccccc4n4cnnc34)CC2)nc1 | 0.48 | 0.13 | -6 | 7 | -2 | 9
